The values below come from ChEMBL document CHEMBL1147232, “An anxiolytic-like effect of Ginkgo biloba extract and its constituent, ginkgolide-A, in mice” (J Nat Prod, 2003).

The structures appear in SMILES notation.

The subject of data set [1] is Mus musculus. Nature of the data set: Anxiolytic-like activity in ddY mouse assessed as number of shuttle per hour at 10 mg/kg, po by discrete shuttle avoidance test. It is filed as functional. The gist of the method: (§1)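 Male ddY mice (7 weeks, 33-36 g), pretrained and reused, showing stable baselines (150-250 shuttles/h, fewer than 10 shocks per session). Single oral dose immediately before a 60-min discrete shuttle avoidance session of 120 trials. Shuttles were full crossings of the chamber. Drug tests ran 3-4 days apart. Vehicle controls; n=10 per group; mean ± SEM; one- or two-way ANOVA with Student-Newman-Keuls.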

Data set [2] concerns Mus musculus. The experiment in a line: Anxiolytic-like activity in ddY mouse assessed as number of shocks per hour at 10 mg/kg, po by discrete shuttle avoidance test. It is filed as functional. Put shortly: as §1
Data set [3] concerns Mus musculus. Nature of the data set: Anxiolytic-like activity in ddY mouse assessed as time spent in open-sided arms at 1 mg/kg, po for 7 days measured 24 hrs after final drug administration by elevated plus-maze test. It is filed as functional. The gist of the method: (§2)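 Elevated plus-maze with two walled arms (6 × 30 × 10 cm); time (s) in the open-sided arms recorded 24 h after the last of daily oral doses given for the stated number of days. Male ddY mice, 7 weeks, drug-naive, used once. Mean ± SEM; ANOVA with Student-Newman-Keuls.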

Data set [4] relates to Mus musculus. Nature of the data set: Anxiolytic-like activity in ddY mouse assessed as ambulatory activity at 1 mg/kg, po for 7 days measured 24 hrs after final drug administration assessed per 5 mins by tilting type ambulometer test. It is filed as functional. The gist of the method: (§3)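 Male ddY mice (7 weeks, 33-36 g) dosed orally once daily (0.1 mL/10 g) for the stated number of days. Plus-maze 24 h after final dose, then ambulatory activity counted for 5 min on a tilting ambulometer immediately after. Animals used once; N per group as tabulated; mean ± SEM; ANOVA with Student-Newman-Keuls.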

The test system of data set [5] is Mus musculus. The experiment in a line: Anxiolytic-like activity in ddY mouse assessed as time spent in open-sided arms at 0.3 mg/kg, po for 7 days measured 24 hrs after final drug administration by elevated plus-maze test. It is filed as functional.
Data set [6] relates to Mus musculus. Nature of the data set: Anxiolytic-like activity in ddY mouse assessed as ambulatory activity at 0.3 mg/kg, po for 7 days measured 24 hrs after final drug administration assessed per 5 mins by tilting type ambulometer test. It is filed as functional.
Data set [7] deals with Mus musculus. The experiment in a line: Anxiolytic-like activity in ddY mouse assessed as time spent in open-sided arms at 1 mg/kg, po for 1 day measured after 1 hr by elevated plus-maze test. It is filed as functional. Put shortly:
(§4)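 Elevated plus-maze with two walled arms (6 × 30 × 10 cm) and an 8 × 8 cm central platform; read-out is time (s) in the open-sided arms. 10 mice per group, each used once; mean ± SEM; one-way ANOVA with Student-Newman-Keuls.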

The subject of data set [8] is Mus musculus. Nature of the data set: Anxiolytic-like activity in ddY mouse assessed as ambulatory activity at 1 mg/kg, po for 1 day measured after 1 hr assessed per 5 mins by tilting type ambulometer test. It is filed as functional. Put shortly: (§5)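 Ambulatory activity counted for 5 min on a tilting ambulometer immediately after the maze. 10 mice per group; mean ± SEM; one-way ANOVA with Student-Newman-Keuls.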

In data set [9] the test system is Mus musculus. Nature of the data set: Anxiolytic-like activity in ddY mouse assessed as time spent in open-sided arms at 2 mg/kg, po for 1 day measured after 1 hr by elevated plus-maze test. It is filed as functional. Put shortly: as §4
Data set [10] deals with Mus musculus. Nature of the data set: Anxiolytic-like activity in ddY mouse assessed as ambulatory activity at 2 mg/kg, po for 1 day measured after 1 hr assessed per 5 mins by tilting type ambulometer test. It is filed as functional. Put shortly: as §5
Data set [11] has as its system Mus musculus. The experiment in a line: Anxiolytic-like activity in ddY mouse assessed as time spent in open-sided arms at 2 mg/kg, po for 7 days measured 24 hrs after final drug administration by elevated plus-maze test. It is filed as functional. The gist of the method: as §2
For data set [12], the system named is Mus musculus. The experiment in a line: Anxiolytic-like activity in ddY mouse assessed as ambulatory activity at 2 mg/kg, po for 7 days measured 24 hrs after final drug administration assessed per 5 mins by tilting type ambulometer test. It is filed as functional. Put shortly: as §3
In data set [13] the test system is Mus musculus. Nature of the data set: Anxiolytic-like activity in ddY mouse assessed as time spent in open-sided arms at 1 mg/kg, po for 2 days measured 24 hrs after final drug administration by elevated plus-maze test. It is filed as functional. Put shortly: as §2
In data set [14] the test system is Mus musculus. Nature of the data set: Anxiolytic-like activity in ddY mouse assessed as ambulatory activity at 1 mg/kg, po for 2 days measured 24 hrs after final drug administration assessed per 5 mins by tilting type ambulometer test. It is filed as functional. The gist of the method: as §3
Data set [15] relates to Mus musculus. The experiment in a line: Anxiolytic-like activity in ddY mouse assessed as time spent in open-sided arms at 1 mg/kg, po for 3 days measured 24 hrs after final drug administration by elevated plus-maze test. It is filed as functional. Put shortly: as §2
The subject of data set [16] is Mus musculus. The experiment in a line: Anxiolytic-like activity in ddY mouse assessed as ambulatory activity at 1 mg/kg, po for 3 days measured 24 hrs after final drug administration assessed per 5 mins by tilting type ambulometer test. It is filed as functional. Put shortly: as §3
Data set [17] deals with Mus musculus. Nature of the data set: Anxiolytic-like activity in ddY mouse assessed as time spent in open-sided arms at 1 mg/kg, po for 4 days measured 24 hrs after final drug administration by elevated plus-maze test. It is filed as functional.
For data set [18], the system named is Mus musculus. Nature of the data set: Anxiolytic-like activity in ddY mouse assessed as pentobarbital-induced sleep time at 10 mg/kg, po administered 30 mins before pentobarbital challenge. It is filed as functional. The gist of the method:
(§6)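 Oral dose to male ddY mice 30 min before pentobarbital-Na 50 mg/kg ip. Sleep time is the interval between loss and recovery of righting reflex (s). Separate drug-naive mice, used once; 10 per group; mean ± SEM; one-way ANOVA with Student-Newman-Keuls.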

Data set [19] has as its system Mus musculus. The experiment in a line: Anxiolytic-like activity in ddY mouse assessed as pentobarbital-induced sleep time at 20 mg/kg, po administered 30 mins before pentobarbital challenge. It is filed as functional. The gist of the method: as §6
Data set [20] concerns Mus musculus. Nature of the data set: Anxiolytic-like activity in ddY mouse assessed as number of shuttle per hour at 1 mg/kg, po administered 30 mins before test by discrete shuttle avoidance test. It is filed as functional. The gist of the method:
(§7)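 Well-trained male ddY mice with stable baselines (150-250 shuttles/h, under 10 shocks) had 60-min discrete shuttle avoidance sessions of 120 trials, dosed orally 30 min before. Shuttles and shocks per hour counted. Drug tests at 3-4 day intervals, mice reused; 10 mice per group; mean ± SEM; one-way ANOVA with Student-Newman-Keuls.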

Data set [21] deals with Mus musculus. The experiment in a line: Anxiolytic-like activity in ddY mouse assessed as number of shocks per hour at 1 mg/kg, po administered 30 mins before test by discrete shuttle avoidance test. It is filed as functional. Put shortly:
as §7

Data set [22] concerns Mus musculus. The experiment in a line: Anxiolytic-like activity in ddY mouse assessed as number of shuttle per hour at 5 mg/kg, po administered 30 mins before test by discrete shuttle avoidance test. It is filed as functional. Put shortly: as §7
The subject of data set [23] is Mus musculus. Nature of the data set: Anxiolytic-like activity in ddY mouse assessed as number of shocks per hour at 5 mg/kg, po administered 30 mins before test by discrete shuttle avoidance test. It is filed as functional. Put shortly: as §7
A short description of data set [24]: Half life in rat. It is filed as ADME, organism-based. To be noted: in vivo.
Data set [25] deals with Mus musculus. The experiment in a line: Toxicity in ddY mouse assessed as induction of sedation at 20 mg/kg, po after 1 to 3 hrs. To be noted: in vivo. It is filed as organism-based. Also on record: dose 20 mg/kg, route oral.
Data set [26] deals with Mus musculus. The experiment in a line: Toxicity in ddY mouse assessed as induction of excitation at 20 mg/kg, po after 1 to 3 hrs. It is filed as organism-based. Also noted: dose 20 mg/kg, route oral. To be noted: in vivo.
Data set [27] has as its system Mus musculus. The experiment in a line: Toxicity in ddY mouse assessed as induction of ataxia at 1 mg/kg, po after 1 to 3 hrs. It is filed as organism-based. Also on record: dose 1 mg/kg, route oral. To be noted: in vivo.
Data set [28] relates to Mus musculus. Nature of the data set: Toxicity in ddY mouse assessed as induction of muscle relaxation at 1 mg/kg, po after 1 to 3 hrs. Also noted: dose 1 mg/kg, route oral. To be noted: in vivo. It is filed as organism-based.
For data set [29], the system named is Mus musculus. Nature of the data set: Toxicity in ddY mouse assessed as body weight gain after repeated administration. It is filed as organism-based. The conditions noted are these: in vivo.
Data set [30] concerns Mus musculus. Nature of the data set: Anxiolytic-like activity in ddY mouse assessed as ambulatory activity at 1 mg/kg, po for 4 days measured 24 hrs after final drug administration assessed per 5 mins by tilting type ambulometer test. It is filed as functional.
The test system of data set [31] is Mus musculus. The experiment in a line: Anxiolytic-like activity in ddY mouse assessed as time spent in open-sided arms at 1 mg/kg, po for 5 days measured 24 hrs after final drug administration by elevated plus-maze test. It is filed as functional. The gist of the method: as §2
In data set [32] the test system is Mus musculus. The experiment in a line: Anxiolytic-like activity in ddY mouse assessed as ambulatory activity at 1 mg/kg, po for 5 days measured 24 hrs after final drug administration assessed per 5 mins by tilting type ambulometer test. It is filed as functional. Put shortly:
as §3

Data set [33] concerns Mus musculus. The experiment in a line: Toxicity in ddY mouse at 1 to 2 mg/kg, po. The conditions noted are these: in vivo. Also noted: dose 1-2 mg/kg, route oral. It is filed as organism-based.
The subject of data set [34] is Mus musculus. Nature of the data set: Anxiolytic-like activity in ddY mouse assessed as pentobarbital-induced sleep time at 0.5 mg/kg, po administered 30 mins before pentobarbital challenge. It is filed as functional. The gist of the method:
as §6

Data set [35] has as its system Mus musculus. The experiment in a line: Anxiolytic-like activity in ddY mouse assessed as pentobarbital-induced sleep time at 1 mg/kg, po administered 30 mins before pentobarbital challenge. It is filed as functional. Put shortly: as §6
Data set [36] relates to Mus musculus. The experiment in a line: Anxiolytic-like activity in ddY mouse assessed as pentobarbital-induced sleep time at 2 mg/kg, po administered 30 mins before pentobarbital challenge. It is filed as functional. The gist of the method:
as §6

The subject of data set [37] is Mus musculus. The experiment in a line: Anxiolytic-like activity in ddY mouse assessed as pentobarbital-induced sleep time at 5 mg/kg, po administered 30 mins before pentobarbital challenge. It is filed as functional. The gist of the method:
as §6

Take `Cn1c(=O)c2c(ncn2C)n(C)c1=O` [CAFFEINE]: the Activity is given as 428.9 in the data set with Mus musculus [1] and 3.4 in the data set on Mus musculus [2].

In the case of `CN1C(=O)CN=C(c2ccccc2)c2cc(Cl)ccc21` [DIAZEPAM], the Activity in the data set with Mus musculus [3] was 24.7 s; in the data set with Mus musculus [4], 43.1.

Regarding `CCOC(=O)c1ncn2c1CN(C)C(=O)c1cc(F)ccc1-2` [FLUMAZENIL], the values for the Activity with Mus musculus [5] and in the data set on Mus musculus [6] were 5.5 s and 31.5, respectively.

In the case of `C[C@@H]1C(=O)O[C@H]2C[C@@]34[C@H]5C[C@@H](C(C)(C)C)[C@]36[C@@H](OC(=O)[C@@H]6O)O[C@@]4(C(=O)O5)[C@]21O` [GINKGOLIDE A], the Activity came out at 18.6 s with Mus musculus [3]; 35.3 in the data set on Mus musculus [4]; 7.6 s in the data set with Mus musculus [7]; 39.1 in the data set with Mus musculus [8]; 5.9 s in the data set on Mus musculus [9]; 35.4 with Mus musculus [10]. For the same compound, the Activity in the data set with Mus musculus [11] was found to be 17.4 s; with Mus musculus [12], 29.5; in the data set on Mus musculus [13], 10.5 s; in the data set on Mus musculus [14], 31.6; with Mus musculus [15] it was 12.7 s; with Mus musculus [16] it was 35.5. The Activity in the data set with Mus musculus [17] came to 17.8 s; in the data set with Mus musculus [18], 3690 s; with Mus musculus [19] it was 3490 s; in the data set on Mus musculus [20], 182.8; in the data set on Mus musculus [21], 1.6; with Mus musculus [22], 162.9. In addition, the Activity with Mus musculus [23] was 1.1; in the data set on Mus musculus [25], “Non-toxic”; with Mus musculus [26] it was “Non-toxic”; with Mus musculus [27], “Non-toxic”; with Mus musculus [28], “Non-toxic”; in the data set on Mus musculus [29] it was “Non-toxic”. In addition, the Activity is 40.1 in the data set with Mus musculus [30]; 17.8 s with Mus musculus [31]; 40.1 in the data set with Mus musculus [32]; “Non-toxic” in the data set with Mus musculus [33]; 3270 s with Mus musculus [34]; 2830 s in the data set with Mus musculus [35]. Further, the Activity came to 3510 s with Mus musculus [36] and 3694 s in the data set with Mus musculus [37]. Also, the half-life – broadly, the time needed for the level to fall by half in the phase considered – in [24] was 1.5 h.
